# Screening results: PubChem, Columbia University Molecular Screening Center
# INS promoter act: TRM-6 insulin promoter activation. TRM-6 cells (human fetal islet line), insulin promoter eGFP reporter, imaging; plate-scaled: unstimulated 0, stimulated control 100. activation, % at 2 µM. 130,000 compounds, 0.81% hits. AID 1296;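 active = activation at 2 µM above a set limit, confirmed on inspection of the cell images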;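 also: share of cells whose green reporter signal exceeds an intensity cutoff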
#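 Assay system: TRM-6 insulin promoter–eGFP reporter cells / Input: 1,000 cells per well / Medium: Low-glucose (5.5 mM) medium with tamoxifen / Also added: tamoxifen inducer, 0.75 µM, in seeding medium / Timing: overnight tamoxifen, then two-day compound incubation at 37 °C / Signal: automated fluorescence imaging of paraformaldehyde-fixed, Hoechst-counterstained cells, green channel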
# A number is an active result; i = inactive. The entries come from a sample that favours hits as a whole.
SMILES,INS promoter act
CC(=O)c1cn(CC(=O)Nc2ccc(C)cc2)c2ccccc12,i
Cc1cccc(N2CCN(C(=O)Cc3ccc(Br)cc3)CC2)c1C,i
CCN(CC)c1ccc(/C=C(/C#N)C(=O)NCc2ccccc2)o1,i
Cc1c(C)n(C(=O)CN2CCC(C)CC2)c2ccccc12,i
CSc1ccc(/C=N/NC(=O)c2ccc(O)cc2)cc1,i
O=C(Nc1nccc(-c2cccs2)n1)c1ccccc1Cl,i
CCN(CC)S(=O)(=O)N1CCN(S(=O)(=O)N2CCOCC2)CC1,i
C[N+]1(CCC(=O)c2ccccc2)CCCCC1,i
Cc1nn2c(-c3cccc(NC(=O)c4ccco4)c3)nnc2c2ccccc12,i
COc1cc(C(=O)NC2CCN(Cc3nnnn3Cc3ccc(F)cc3)CC2)cc(OC)c1OC,515
Cc1ccc(C(C(=O)Nc2ccc3c(c2)OCO3)N(C)C(=O)Cc2c[nH]c3ccccc23)cc1 (configuration not stated),i
COc1ccc(C2Nc3ccccc3C(=O)N2Cc2ccccc2)cc1CSc1ccccn1 (configuration not stated),i
CCOc1cc(S(=O)(=O)n2nc(C)cc2C)ccc1F,i
Cc1cc(C)nc(N(C#N)S(=O)(=O)c2ccccc2)n1,i
Cc1ccc(-c2cc(C(=O)N/N=C/c3c(C)nn(C)c3C)c3ccccc3n2)cc1C,i
COc1ccc(NC(=O)C(CCS(C)(=O)=O)N2C(=O)c3ccccc3C2=O)cc1 (configuration not stated),i
CCCN1C(=O)/C(=C/c2ccc(N3CCCC3)c(C)c2)NC1=S,92.0
O=C(CSc1nnc(-c2ccc(Cl)cc2)n1Cc1ccco1)NCc1ccc2c(c1)OCO2,80.0
Cc1ccc(-c2nc(NCc3ccco3)n(S(C)(=O)=O)n2)cc1,i
COc1ccc(NC(=O)N2CCC(c3nc4ccccc4[nH]3)CC2)cc1,i
COc1cccc(C(C(=O)NC2CCCCC2)N(C(=O)c2ccccn2)c2cccnc2)c1 (configuration not stated),627.3
O=C(CSc1nc2ccccc2c(=O)n1Cc1ccc(Cl)cc1)NCc1cccs1,i
COCCN(C(=S)Nc1ccc(C(C)C)cc1)C(C)c1cccs1 (configuration not stated),i
Cc1ccccc1Cn1c(=O)n(CC2CCC(C(=O)NCCc3ccccc3)CC2)c(=O)c2ccccc21 (configuration not stated),i
CCC(=O)N1CCc2cc(S(=O)(=O)NC(Cc3ccccc3)C(=O)NC3CCCCC3)ccc21 (configuration not stated),317
SMILES,INS promoter act
O=C(Oc1c(CN2CCOCC2)cc(Cl)c2cccnc12)c1ccccc1,i
CCCc1cc(NCc2ccccn2)n2c(nc3ccccc32)c1C#N,i
CC(=O)Nc1cc(-c2ccc(Cl)cc2)[nH]n1,i
Cc1cc(NC(=O)c2ccc(S(=O)(=O)N(C)CC3CCCO3)cc2)no1 (configuration not stated),414
COCCNC(=S)NNc1cccc(C(=O)O)c1,i
COc1ccc(OCc2nnc(SCC(N)=O)n2-c2ccccc2OC)cc1,160
Cc1cccc(-c2csc(N)c2C(=O)OC(C)C)c1,i
CCOc1ccc(-c2nc(CSCC(=O)NC3CCCc4ccccc43)c(C)o2)cc1 (configuration not stated),i
Cc1ccnc(NC(=O)c2cccc(NS(=O)(=O)c3ccccc3C)c2)c1,i
Cc1onc(-c2ccccc2)c1C(=O)N1CCN(C(=O)c2ccco2)CC1,i
COc1cc(/C=C/C(=O)O)ccc1OCc1cnc(Cl)s1,i
COc1ccc(N(CC(=O)Nc2ccccc2SC)S(C)(=O)=O)cc1OC,614
CC1CCN(C(=O)c2ccc(S(=O)(=O)Cc3ccccc3F)c([N+](=O)[O-])c2)CC1,i
CCCOC1(NC(=O)c2ccccc2)C(C)=CC(=O)C=C1C,i
Cc1ccccc1N1CC(C(=O)O)CC1=O (configuration not stated),i
Cn1c(SCC2CCCO2)nnc1-c1ccc([N+](=O)[O-])cc1 (configuration not stated),i
N#C/C(=C\c1cc([N+](=O)[O-])c(N2CCOCC2)cc1N1CCOCC1)c1nc2ccccc2[nH]1,i
CCOc1cc(S(=O)(=O)NC2CCCCCC2)ccc1F,420
COc1cc2nc(C3CCC3)n(NC(=O)c3ccco3)c(=O)c2cc1OC,i
COC(=O)c1cc(-c2ccc(Cl)cc2Cl)n[nH]1,i
O=C(Nn1c(C2CCC2)nc2ccccc2c1=O)c1cccs1,i
O=C(Cc1ccccc1)Nc1ccc(CN2CCOCC2)cc1,i
COc1cccc(/C(O)=C2/C(=O)C(=O)N(CCN3CCOCC3)C2c2cccnc2)c1 (configuration not stated),531
Cc1cccc(C(=O)Nc2nccs2)c1[N+](=O)[O-],i
COc1ccc(NC(=S)Nn2cnnc2)cc1OC,i
SMILES,INS promoter act
Cc1ccc(-n2nnnc2-c2ccco2)cc1,i
CCc1ccc(CNC(=O)CN2C(=O)COc3ccccc32)cc1,i
O=C(Nc1ccc(Cl)cn1)c1ccc(-c2cc(Cl)ccc2Cl)o1,i
CC1(C)Cc2c(sc(NC(=S)NC(=O)c3ccccc3)c2C(=O)O)CO1,i
O=C(COc1ccc(Cl)cc1Cl)NNC(=S)NCc1ccco1,i
C=CCNc1sc(C(=O)c2ccccc2)c(N)c1-c1nc2ccccc2s1,i
COc1ccc(NC(=O)/C(C#N)=C/c2ccc(OCc3ccccc3F)cc2)cc1,i
CCN(CC)c1nc2c(s1)C(=O)CC(C)(C)C2,i
COCC(C)NC(=O)Cc1ccc(F)cc1 (configuration not stated),i
CSc1ccccc1NC(=O)CN(c1cccc(C)c1)S(C)(=O)=O,i
O=C(N/N=C1\CC2CC=CC12)c1ccc(O)cc1 (configuration not stated),407
CCOc1ccc(C(=O)NC(=S)Nc2ccccc2N2CCOCC2)cc1Br,i
CC(C)c1ccc(C2C(C#N)=C(N)N3C(=C2C#N)Sc2ccccc23)cc1 (configuration not stated),i
CCOC(=O)COn1c(SCC(=O)OCC)nc2ccccc2c1=O,i
CCCC(=O)Nc1ccc(Br)c(Cl)c1,442.9
C=C(Cl)COc1ccc2c(CCC)cc(=O)oc2c1,i
O=C(CCc1nc2ccccc2c(=O)[nH]1)N1CCN(c2ccc(F)cc2)CC1,i
CC(=O)NC1=NN(C(C)=O)C(c2ccc(F)cc2)S1 (configuration not stated),i
Cc1ccsc1C(=O)Nc1cccc(S(=O)(=O)N(C)C)c1,431
O=C(CN1C(=O)/C(=C\c2ccc(F)cc2)Oc2ccccc21)NCc1ccco1,i
CCOC(=O)CN1C(=O)C(O)(C2CCc3ccccc3C2=O)c2ccccc21 (configuration not stated),i
CCCCOC(C)n1cc(F)c(=O)[nH]c1=O (configuration not stated),i
CS(=O)(=O)N(CC(N)=O)c1cccc(Br)c1,514
Cc1nn(-c2ccccc2)c(C)c1NC(=O)COc1ccc(F)cc1Cl,i
CCOC(=O)Nc1sc(C)c(C)c1C(=O)OCC,i
Cc1ccc(OCCCC(=O)NC(C)c2ccccc2)cc1 (configuration not stated),i
CCCCC(c1nnnn1CCOC)N1CCN(Cc2ccccc2)CC1 (configuration not stated),i
COc1ccccc1N1C(=O)C(Cl)=C(Nc2ccccc2O)C1=O,379
COP(=O)(OC)c1nc(-c2ccccc2)oc1N1CCOCC1,i
